Key:
[1] = melting temperature; fluorescence melt of hairpins on a sequencing array, two-state fit, raised by 9.35 °C to match UV melts; settings: sodium 0.088 M
Outline: (§1)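 Hairpins were imaged by Cy3 fluorescence on a sequenced MiSeq flow cell with annealed Cy3 and quencher oligos, in 50 mM Na-HEPES pH 8.0, 25 mM NaCl, in 2.5 °C steps up to 60 °C. Bootstrapped two-state fits of normalised signals gave melting temperature and folding enthalpy. Four replicates were combined by inverse variance, and fitted temperatures were raised by 9.35 °C to match UV melts.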

[2] = folding enthalpy; higher = less favourable; fluorescence melt of hairpins on a sequencing array, two-state fit; settings: sodium 0.088 M
Outline: as §1

Sequence | Tm [1] [°C] | folding enthalpy [2] [kcal/mol]
GACTCTACGAAAGTAGTC (((..(((....)))))) | 30.1 | -10.9
GAGGCAGGAAACTGCCCC (.(((((....))))).) | 44.2 | -9.1
GTATCCGGAAACGGGTAC (((.(((....))).))) | 51.3 | -42.2
CGAGGTCGGAAACGATCG (((..(((....)))))) | 41.2 | -21
GAGGCCGGAAACGGTCTC (((.(((....))).))) | 64.8 | -36
GTCCGTGGAAACACGGGC (.(((((....))))).) | 63.8 | -24.1
GCCGAGCGAAAGCCCTGC ((.(.((....)).).)) | 33.5 | -13.7
GATCCACACCTGGATC ((((((....)))))) | 51 | -44.8
GAGTGAGGAAACCCACTC (((((.(....).))))) | 44.5 | -33.8
GCACCTCCGAAAGGATGC (((..(((....)))))) | 36.5 | -21.9
GCTTAGCGAAAGCTTCGC ((..(((....)))..)) | 42.9 | -15
GATCTCATACGAGATC ((((((....)))))) | 52.6 | -37.8
GATCGTCCTAACGATC ((((((....)))))) | 55.5 | -40.4
GATCCGGAGACGGATC ((((((....)))))) | 63.6 | -32.9
GTGCGCGGAAACGCGTGC (..((((....))))..) | 57 | -16.7
GATACCGAAAGGTCATC ((((((....))).))) | 35.6 | -17
GATCCGGGAGCGGATC ((((((....)))))) | 61.1 | -37.4
GATCAAAGACTTGATC ((((((....)))))) | 39.2 | -25.1
GATCGCCGAAAGGCTATC (((.(((....))).))) | 42.1 | -20.4
GATCCTCACGAGGATC ((((((....)))))) | 54.8 | -43.3
GCACAGCGAAAGCCGAGC ((.(.((....)).).)) | 39.3 | -12.6
GATCGGGTCACCGATC ((((((....)))))) | 67.4 | -36.4
GGTGAGGCGAAAGCCACC (((..(((....)))))) | 51.7 | -16.1
GACGCTGCGAAAGCAGTC (((..(((....)))))) | 37.2 | -8.26

Sequence | Tm [1] [°C] | folding enthalpy [2] [kcal/mol]
GATCCCTTCAGGGATC ((((((....)))))) | 68.3 | -31.4
GTTTGCCCGAAAGGGAAC (((..(((....)))))) | 32.5 | -11.3
GATCACTCTCGTGATC ((((((....)))))) | 55.7 | -41.8
GGCGACGAAAGTCACGCC ((((((....)))..))) | 54.1 | -27.4
GCGAGGCGAAAGCTTAGC ((.(.((....)).).)) | 56.9 | -16.7
GATCACCCCTGTGATC ((((((....)))))) | 55.6 | -47.6
GCTGCCTCGAAAGAGAGC (((..(((....)))))) | 42.3 | -14
GATCTTGCTAAAGATC ((((((....)))))) | 53.2 | -38.1
GGATTTGCGAAAGCATCC (((..(((....)))))) | 38.9 | -16.4
GCACAGGGAAACCTATGC (((.(((....))).))) | 37.1 | -24.2
GAGTACGAAAGTAGACTC ((((((....)))..))) | 35.8 | -16.8
GCCATCGGAAACGACGGC (((.(((....))).))) | 52.1 | -35.5
GATCTCTCCTGAGATC ((((((....)))))) | 55 | -39.3
GCTAATCGAAAGATCAGC (((.(((....))).))) | 41.2 | -29.4
GAGAGCGAAAGCTCCTC ((((((....))).))) | 49 | -10.3
GGACGCGAAAGCGTGTCC ((((((....)))..))) | 54 | -12.7
CGATTTCGGAAACGATCG (((..(((....)))))) | 29.6 | -9.46
GTGGACGAAAGTCGCAC ((((((....))).))) | 50.4 | -15.5
GGCCTGGGAAACCGGGTC (.((.((....)).)).) | 49 | -27.7
GGTGGTTCGAAAGAAACC (((..(((....)))))) | 41.5 | -20.4
GCATGGCGAAAGCGACGC ((.(.((....)).).)) | 38.3 | -12.7
GTATATCGAAAGATTAC (((.(((....)))))) | 31 | -14.6
GGGGTAGGAAACTGTCCC (((..((....))..))) | 36.2 | -25.5
GACAGCGAAAGCTTAGTC ((((((....)))..))) | 38.1 | -19

Sequence | Tm [1] [°C] | folding enthalpy [2] [kcal/mol]
GCCCCTCGAAAGAGGGC (((.(((....)))))) | 61.5 | -13
GCCTCACGAAAGTGGGC (((.(((....)))))) | 58.6 | -33.4
GAACCCGAAAGGGCTTC ((((((....))).))) | 46.3 | -15
GGATTTCGAAAGAATTCC (((.(((....))).))) | 42 | -31.1
GATCGACTTCTCGATC ((((((....)))))) | 51.5 | -41
GGTAGCGAAAGCTCCACC ((((((....)))..))) | 38.8 | -13.2
GGCGCATCGAAAGATGCC (((..(((....)))))) | 45.2 | -9.42
GCGACGCGAAAGCGAGGC ((..(((....)))..)) | 54.6 | -12.8
GATCTCTGCTGAGATC ((((((....)))))) | 53.7 | -45.9
GCTCCCGAAAGGGCCAGC ((((((....)))..))) | 34.8 | -11.7
GCACTCGAAAGAGGTGC ((((((....))).))) | 54.4 | -29.1
GGTTGAGAAATCAACC ((((((....)))))) | 53.3 | -34
GATCCCTTGGGGATC ((((((...)))))) | 60.1 | -33
GATCCCGGAAACGGAATC (((.(((....))).))) | 40.1 | -24.7
GCAACAGGAAACTGCTGC (((.(((....))).))) | 44.6 | -30.2
GCCTGCGAAAGCATAGGC ((((((....)))..))) | 56 | -31.4
GCTTTCGAAAGAAGAAGC ((((((....)))..))) | 32.1 | -22.2
GATCAAGGTATTGATC ((((((....)))))) | 48.7 | -35.2
GGTGTAGAAATACACC ((((((....)))))) | 53.7 | -29.6
GTGCTTACGAAAGTACAC (((..(((....)))))) | 34 | -9.43
GATCCTTCTAAGGATC ((((((....)))))) | 54.4 | -47.8
CATTCGAAAGAATG (((((....))))) | 49.7 | -23.2
GTCACCGAAAGGTGCGAC ((((((....)))..))) | 58.5 | -13
GGAGTTGGAAACAACTCC (((((((....))))))) | 65.9 | -45.3

Sequence | Tm [1] [°C] | folding enthalpy [2] [kcal/mol]
GCGAGGTCTCGC ((((....)))) | 54.9 | -22
GCTGTTCGAAAGAAAAGC (((.(((....))).))) | 46.5 | -28.6
GGATACGAAAGTAAATCC ((((((....)))..))) | 35.8 | -19.4
GGCGGCGAAAGCCTAGCC ((((((....)))..))) | 60.8 | -21.3
GATTTTGGAAACAGAATC ((((.((....)).)))) | 32.1 | -24.7
GATCTTATATAAGATC ((((((....)))))) | 44.9 | -34.1
GCAGGAGGAAACCCCTGC (((((.(....).))))) | 50.9 | -41.4
GGGATTGGAAACAGTCCC ((((.((....)).)))) | 48.8 | -31.5
GGTCCAGGAAACCAGACC ((((..(....)..)))) | 34.5 | -23.1
GGTCGTGGAAACACGGTC (..((((....))))..) | 41.4 | -15.8
CGGCCGGAAACGGCACCG ((((((....)))..))) | 34.5 | -8.06
AGAGGGAAACCTCT (((((....))))) | 43.4 | -16.6
GATCGTCAAACGATC ((((((...)))))) | 52.1 | -31.7
GCATAGCGAAAGCACTGC (((..((....))..))) | 39.6 | -13.9
GCCGCAGCGAAAGCTGGC (((..(((....)))))) | 56.7 | -9.6
GATCATGAAGATGATC ((((((....)))))) | 50.3 | -34.9
GCAGGCGAAAGCCAGTGC ((((((....)))..))) | 49.5 | -18.9
GATCTATAATTAGATC ((((((....)))))) | 39.9 | -25.5
GGCTGGCGAAAGCCCGCC (((.(((....))).))) | 63 | -22.6
GCGAAAGATCGC ((((....)))) | 39.9 | -12.4
GCGTCTAACGC ((((...)))) | 53.3 | -20.6
